Series [1] concerns the target T1, G-protein coupled receptor 84 (Homo sapiens, UniProt Q9NQS5). Put plainly: Agonist activity at Gi coupled human GPR84 expressed in CHO cells assessed as inhibition of forskolin-induced cAMP accumulation up to 100 uM preincubated for 5 mins followed by forskolin addition measured after 15 mins in presence of [3H]-cAMP by radiometric assay. The format is functional, cell-based. In short, it runs like this: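 Concentration-response in CHO-hGPR84 cells. Compound preincubated 5 min, then forskolin 10 µM added for a further 15 min. Maximal forskolin-induced cAMP without agonist set as 100 %. […] Mean ± SEM of 3 independent experiments in duplicate.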

The target of series [2] is T1, G-protein coupled receptor 84. Put plainly: Agonist activity at Gi coupled human GPR84 expressed in CHO cells assessed as inhibition of forskolin-induced cAMP accumulation at 10 uM after 15 mins in presence of [3H]-cAMP by radiometric assay relative to decanoic acid. The format is functional, cell-based. A digest of the protocol: (§1)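 Forskolin (10 µM) added with or without test compound for 15 min. Cells lysed in hot (90 °C) EDTA/Triton X-100 solution. cAMP measured radiometrically with bovine adrenal binding protein and [³H]cAMP, expressed as % of forskolin-alone response.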
Background: Cyclic AMP is a second messenger, typically raised through Gs and lowered through Gi signalling.

Series [3] has the same target. Put plainly: Agonist activity at Gi coupled human GPR84 expressed in CHO cells assessed as inhibition of forskolin-induced cAMP accumulation after 15 mins in presence of [3H]-cAMP by radiometric assay. The format is functional, cell-based. In short, it runs like this: as §1
Series [4] has the same target. Put plainly: Agonist activity at human GPR84 expressed in CHO cells assessed as beta-arrestin recruitment after 90 mins by beta-galactosidase complementation assay. It is filed as cell-based. A digest of the protocol: (§2)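 CHO cells co-expressing human GPR84–β-galactosidase fragment and β-arrestin–complementary fragment, 20,000 per well. Compounds in DMSO (final ≤1 %) added for 90 min, then detection reagent for 60 min at rt; luminescence read. Three to five independent experiments in duplicate.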
Background: Arrestin recruitment assays detect the binding of arrestin to an activated receptor.

For series [5] the target is unchanged. Kind of series: Agonist activity at human GPR84 expressed in CHO cells assessed as beta-arrestin recruitment at 10 uM after 90 mins by beta-galactosidase complementation assay relative to embelin. The format is cell-based. A digest of the protocol: as §2
Series [6] deals with T2, Free fatty acid receptor 1 (Homo sapiens, UniProt O14842). Put plainly: Agonist activity at Gq protein coupled human FFAR1 expressed in human 1321N1 cells assessed as induction of intracellular calcium level at 10 uM measured at 1.2 secs time interval by Fluo-4-AM dye based fluorescence assay. The format is functional, cell-based. A digest of the protocol: (§3)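 1321N1 astrocytoma cells retrovirally expressing human FFAR1, 50,000 per well, loaded 60 min at rt in dark with 3 µM Fluo-4-AM and 0.06 % Pluronic F-127 in HBSS. Compounds at 10 µM final; antagonist mode uses 30 min preincubation before TUG-424 (final 1 µM). Fluorescence at 520 nm (excitation 485 nm), 90 reads at 1.2 s intervals. Normalized to TUG-424 at 10 µM (agonist) or 1 µM (antagonist).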

The target of series [7] is T3, Free fatty acid receptor 4 (Homo sapiens) (UniProt Q5NUL3).
T3 sequence (whole entry): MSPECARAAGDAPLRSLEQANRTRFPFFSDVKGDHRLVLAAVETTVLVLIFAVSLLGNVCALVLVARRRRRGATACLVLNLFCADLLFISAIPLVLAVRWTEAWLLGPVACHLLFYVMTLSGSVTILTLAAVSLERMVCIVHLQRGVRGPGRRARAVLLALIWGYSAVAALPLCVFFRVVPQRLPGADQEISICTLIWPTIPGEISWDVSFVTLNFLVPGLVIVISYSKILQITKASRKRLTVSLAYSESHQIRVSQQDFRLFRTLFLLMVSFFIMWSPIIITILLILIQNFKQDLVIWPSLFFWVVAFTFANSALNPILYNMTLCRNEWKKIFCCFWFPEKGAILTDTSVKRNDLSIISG
Kind of series: Agonist activity at human FFAR4 expressed in CHO cells assessed as beta-arrestin recruitment at 10 uM after 90 mins by beta-galactosidase complementation assay. The format is cell-based. A digest of the protocol:
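Human FFAR4 in CHO β-galactosidase complementation cells, 30,000 per well, serum-free F12 ~4 h before assay; final DMSO 1 %, compounds 10 µM. Agonist mode: 90 min with agonist, then detection 60 min rt dark; luminescence. 3–4 experiments in duplicate.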

The target of series [8] is T3, Free fatty acid receptor 4 (Homo sapiens). Put plainly: Antagonist activity at human FFAR4 expressed in CHO cells assessed as inhibition of TUG-89-induced beta-arrestin recruitment at 10 uM preincubated for 30 mins followed by TUG-89 addition measured after 90 mins by beta-galactosidase complementation assay. It is filed as cell-based.
The nature of series [9]: Stability of the compound in water at 100 uM up to 24 hrs by HPLC-MS analysis. The format is physicochemical. As to conditions: buffer. A digest of the protocol: (§4)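 Stock (2.5 mM in methanol/acetonitrile 1:1) diluted to 100 µM final in water, 0.01 % aqueous ammonia (pH 9), 1 mM NaOH (pH 11), or artificial gastric acid (pepsin, NaCl, HCl; pH 1.2). Incubated at 37 °C up to 24 h, sampled at intervals. Analysed by LC-ESI-MS on C18 at 25 °C with water/2 mM ammonium acetate–acetonitrile gradient.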

Series [10] in a line: Stability of the compound in 1 mM sodium hydroxide solution at 100 uM at pH 11 up to 24 hrs by HPLC-MS analysis. The note with it: buffer, pH 11, 24 h. The format is physicochemical. In short, it runs like this: as §4
The nature of series [11]: Stability of the compound in 0.01% ammonia solution at 100 uM at pH 9 up to 24 hrs by HPLC-MS analysis. It is filed as physicochemical. As to conditions: buffer, pH 9, 24 h. A digest of the protocol:
as §4

A short description of series [12]: Stability of the compound in pH 1.2 artificial gastric fluid containing HCl, NaCl and pepsin at 100 uM up to 24 hrs by HPLC-MS analysis. A digest of the protocol: as §4
Series [13] addresses T1, G-protein coupled receptor 84. Kind of series: Antagonist activity at Gi coupled human GPR84 expressed in CHO cells assessed as inhibition of decanoic acid-induced receptor activation at 10 uM. The format is cell-based.
Series [14] deals with T2, Free fatty acid receptor 1. Put plainly: Antagonist activity at Gq protein coupled human FFAR1 expressed in human 1321N1 cells assessed as inhibition of TUG-424-induced intracellular calcium level preincubated for 30 mins followed by TUG-424 addition measured at 1.2 secs time interval by Fluo-4-AM dye based fluorescence assay. It is filed as functional, cell-based. In short, it runs like this: as §3
(Calcium flux is commonly read through the fluorescence of an indicator in the cells.)

The target of series [15] is T1, G-protein coupled receptor 84. Put plainly: Positive allosteric modulation of Gi coupled human GPR84 expressed in CHO cells assessed as potentiation of decanoic acid-induced inhibition of forskolin-induced cAMP accumulation by measuring increase in fold shift in decanoic acid EC50 at 0.1 to 30 uM after 15 mins in presence of [3H]-cAMP by radiometric assay. The format is functional, cell-based.

The target in series [16] is G-protein coupled receptor 35 (Homo sapiens) (UniProt Q9HC97). Kind of series: Agonist activity at human GPR35 at 10 uM.

Activity calls are given as the source filed them.

T1 sequence (Q9NQS5 whole entry): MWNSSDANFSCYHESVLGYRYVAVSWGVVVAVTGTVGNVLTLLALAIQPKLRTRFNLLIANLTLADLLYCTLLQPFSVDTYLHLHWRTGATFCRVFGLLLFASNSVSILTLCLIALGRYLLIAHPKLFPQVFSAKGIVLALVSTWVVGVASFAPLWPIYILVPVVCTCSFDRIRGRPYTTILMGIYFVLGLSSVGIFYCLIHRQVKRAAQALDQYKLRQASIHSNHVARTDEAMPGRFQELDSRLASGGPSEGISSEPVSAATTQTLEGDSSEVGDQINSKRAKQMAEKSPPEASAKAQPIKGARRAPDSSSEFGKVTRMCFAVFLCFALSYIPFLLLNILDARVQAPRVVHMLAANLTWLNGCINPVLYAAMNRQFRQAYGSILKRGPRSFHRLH
T2 sequence (O14842 whole entry): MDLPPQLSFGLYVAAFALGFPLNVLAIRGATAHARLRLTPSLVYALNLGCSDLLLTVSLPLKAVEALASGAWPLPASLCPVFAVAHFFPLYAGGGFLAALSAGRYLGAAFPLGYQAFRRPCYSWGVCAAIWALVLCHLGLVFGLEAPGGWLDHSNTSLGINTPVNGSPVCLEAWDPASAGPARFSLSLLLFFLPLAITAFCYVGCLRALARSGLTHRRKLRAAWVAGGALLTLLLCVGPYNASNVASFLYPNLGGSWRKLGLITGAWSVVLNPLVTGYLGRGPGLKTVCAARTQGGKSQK
G-protein coupled receptor 35 (Homo sapiens), sequence (Q9HC97 whole entry): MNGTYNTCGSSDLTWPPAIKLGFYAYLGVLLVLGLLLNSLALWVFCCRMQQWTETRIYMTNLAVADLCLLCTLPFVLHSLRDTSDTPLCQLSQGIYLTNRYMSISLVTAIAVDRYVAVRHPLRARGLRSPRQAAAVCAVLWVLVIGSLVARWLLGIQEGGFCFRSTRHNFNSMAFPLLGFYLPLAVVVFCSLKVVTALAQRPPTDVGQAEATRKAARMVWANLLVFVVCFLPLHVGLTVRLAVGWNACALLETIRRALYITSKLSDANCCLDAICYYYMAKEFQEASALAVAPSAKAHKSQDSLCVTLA

As to `c1ccc2c(c1)[nH]c1cc3c(cc12)[nH]c1ccccc13`, the inhibition entry in [1] was “inactive”.
Same read-out and setting: under `OCc1c[nH]c2ccccc12` stands “inactive”.
For `Fc1cccc2c(Cc3c[nH]c4c(F)cccc34)c[nH]c12`, the Emax in [2] was found to be 129%; in series [5], 99%. For the same compound, the EC50 in series [3] stood at 0.113 µM; in series [4], 6.07 µM. For the same compound, the outcome in series [6] and in [7] was inactive. Moreover, in series [8], the inhibition result was “inactive”. Also, the Stability result in series [9], in [10], in series [11] and in series [12] was “Stable” in each case.
On to `c1cc2c(c(C(c3c[nH]c4ccccc34)c3c[nH]c4ccccc34)c1)OCO2`, for which the Emax turned out to be 0% in series [2] and 7% in [5]. Moreover, the concentration giving a half-maximal response (EC50) in series [3] and in [4] was more than 10 µM throughout. The inhibition result in series [13] and in series [8] was “inactive” each time. Besides, the outcome in series [6] and in series [7] was inactive.
As to `Fc1cccc2[nH]cc(Cc3c[nH]c4cccc(F)c34)c12`, the Emax turned out to be 110% in series [2] and 108% in series [5]. The concentration for a half-maximal effect (EC50) was found to be 0.328 µM in [3], 1.23 µM in series [4] and 6.49 µM in [14]. In addition, the result in series [6] and in series [7] was inactive. Further, the inhibition result in [8] is “inactive”.
On to `Cc1ccc(C(c2c[nH]c3ccccc23)c2c[nH]c3ccccc23)cc1`, for which the figures for the Emax in series [2] and in series [5] were 2% and 10%, respectively. Besides, the EC50 in series [3] and in series [4] was more than 10 µM throughout. Moreover, the inhibition result in [13] and in series [8] was “inactive” throughout. For the same compound, the result in [6] and in [7] was inactive.
Regarding `COc1ccc2[nH]cc(C=C3C(=O)Nc4ccc(F)cc43)c2c1`, the Emax in [2] was 7%; in series [5] it was -31%. Also, the EC50 in series [3] and in series [4] was more than 10 µM throughout. Besides, the inhibition entry in series [13] and in series [8] was “inactive” throughout. Further, the outcome in series [6] and in series [7] was inactive.
As to `CC(C)C(c1c[nH]c2ccccc12)c1c[nH]c2ccccc12`, the Emax stood at 16% in series [2] and 167% in [5]. For the same compound, the EC50 in series [3] is more than 10 µM; in series [4], 7.29 µM; in series [14], 8.89 µM. Moreover, the inhibition result in series [13] and in [8] was “inactive” each time. In addition, the result in series [6] and in series [7] was inactive.
`Cn1cc(Cc2c[nH]c3ccccc23)c2ccccc21`: the Emax in [2] was 43%; in series [5], 8%. Besides, the results for the EC50 in series [3] and in series [4] were not below 10 µM and more than 10 µM, respectively. Further, the inhibition entry in [13] and in [8] was “inactive” in each case. Besides, the result in series [6] and in series [7] was inactive.
Consider `CC(c1c[nH]c2cccc(F)c12)c1c[nH]c2cccc(F)c12`, for which the Emax in series [2] was 5%; in series [5], 34%. Moreover, the EC50 in series [3] and in [4] was more than 10 µM in each case. The inhibition result in series [13] and in series [8] was “inactive” in each case. Moreover, the result in series [6] and in series [7] was inactive.
As for `Cc1[nH]c2ccccc2c1Cc1c(C)[nH]c2ccccc12`, the Emax in [2] came to 42%; in series [5] it was 23%. Also, the EC50 was not below 10 µM in series [3] and more than 10 µM in series [4]. For the same compound, the inhibition entry in series [13] and in series [8] was “inactive” each time. For the same compound, the result in series [6] and in [7] was inactive.
On to `CCC(c1c[nH]c2ccccc12)c1c[nH]c2ccccc12`, for which the Emax in [2] was -24%; in [5], 67%. For the same compound, the EC50 was more than 10 µM in [3] and 2.97 µM in series [4]. Also, the inhibition result in series [13] and in [8] was “inactive” throughout. The result in series [15], in series [6], in [7] and in series [16] was inactive.
For `CCCC(c1c[nH]c2ccccc12)c1c[nH]c2ccccc12`, the Emax in series [2] is -24%; in series [5], 199%. The EC50 in series [3] is more than 10 µM; in series [4], 6.07 µM; in series [14] it was 8.81 µM. In addition, the inhibition result in series [13] and in series [8] was “inactive” in each case. Besides, the result in series [6] and in [7] was inactive.

What is called Emax is the maximal effect, on the per cent scale that the assay sets. A word on the EC50: it is the concentration at which the effect is half-maximal.

The values above are taken from ChEMBL document CHEMBL4014307, “Diindolylmethane Derivatives: Potent Agonists of the Immunostimulatory Orphan G Protein-Coupled Receptor GPR84” (J Med Chem, 2017).
